Measurements taken from ChEMBL document CHEMBL1800074, “Novel quinoxaline derivatives for in vivo imaging of β-amyloid plaques in the brain” (Bioorg Med Chem Lett, 2011).
Values belong to the molecule of their own block, whether it stands above or below them. Active and inactive are the calls of the source. No cut-off for these calls is given here.

Legend:
[1] = Displacement of [125I]IMPY from amyloid beta (1-42) after 2 hrs by gamma counting
In short: (§1)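 Competition binding against [125I]IMPY on aggregated Aβ1-42, with inhibition curves built from the test ligand displacing the radioligand.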

Brain [2] = test: Biodistribution in ddY mouse brain at 37 KBq/100 ul, iv after 30 mins by gamma counting; assay type: ADME, organism-based; settings: in vivo, 0.5 h
In short: (§2)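 Normal ddY mice got an iv injection of the 125I-labelled ligand (no carrier added, radiochemical purity >98%). Organs were collected at 2, 30, 60 and 120 min. Activity is given as % injected dose per gram; stomach is given as % injected dose per organ. Values are the average of five mice ± standard deviation.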

Heart [3] = test: Biodistribution in ddY mouse heart at 37 KBq/100 ul, iv after 2 mins by gamma counting; assay type: ADME, organism-based; settings: in vivo; in short: as §2
Lung [4] = test: Biodistribution in ddY mouse lung at 37 KBq/100 ul, iv after 120 mins by gamma counting; assay type: ADME, organism-based; settings: in vivo, 2 h; in short: as §2
Stomach [5] = test: Biodistribution in ddY mouse stomach assessed per organ at 37 KBq/100 ul, iv after 2 mins by gamma counting; assay type: ADME, organism-based; settings: in vivo; in short: as §2
Liver [6] = test: Biodistribution in ddY mouse liver at 37 KBq/100 ul, iv after 60 mins by gamma counting; assay type: ADME, organism-based; settings: in vivo, 1 h; in short: as §2
Liver [7] = test: Biodistribution in ddY mouse liver at 37 KBq/100 ul, iv after 2 mins by gamma counting; assay type: ADME, organism-based; settings: in vivo; in short: as §2
Stomach [8] = test: Biodistribution in ddY mouse stomach assessed per organ at 37 KBq/100 ul, iv after 120 mins by gamma counting; assay type: ADME, organism-based; settings: in vivo, 2 h; in short: as §2
Blood [9] = test: Biodistribution in ddY mouse blood at 37 KBq/100 ul, iv after 120 mins by gamma counting; assay type: ADME, organism-based; settings: in vivo, 2 h; in short: as §2
Heart [10] = test: Biodistribution in ddY mouse heart at 37 KBq/100 ul, iv after 30 mins by gamma counting; assay type: ADME, organism-based; settings: in vivo, 0.5 h; in short: as §2
Brain [11] = test: Biodistribution in ddY mouse brain at 37 KBq/100 ul, iv after 2 mins by gamma counting; assay type: ADME, organism-based; settings: in vivo; in short: as §2
Intestine [12] = test: Biodistribution in ddY mouse intestine at 37 KBq/100 ul, iv after 2 mins by gamma counting; assay type: ADME, organism-based; settings: in vivo; in short: as §2
Blood [13] = test: Biodistribution in ddY mouse blood at 37 KBq/100 ul, iv after 30 mins by gamma counting; assay type: ADME, organism-based; settings: in vivo, 0.5 h; in short: as §2
Stomach [14] = test: Biodistribution in ddY mouse stomach assessed per organ at 37 KBq/100 ul, iv after 30 mins by gamma counting; assay type: ADME, organism-based; settings: in vivo, 0.5 h; in short: as §2
Heart [15] = test: Biodistribution in ddY mouse heart at 37 KBq/100 ul, iv after 120 mins by gamma counting; assay type: ADME, organism-based; settings: in vivo, 2 h; in short: as §2
Lung [16] = test: Biodistribution in ddY mouse lung at 37 KBq/100 ul, iv after 2 mins by gamma counting; assay type: ADME, organism-based; settings: in vivo; in short: as §2
Spleen [17] = test: Biodistribution in ddY mouse spleen at 37 KBq/100 ul, iv after 60 mins by gamma counting; assay type: ADME, organism-based; settings: in vivo, 1 h; in short: as §2
Lung [18] = test: Biodistribution in ddY mouse lung at 37 KBq/100 ul, iv after 30 mins by gamma counting; assay type: ADME, organism-based; settings: in vivo, 0.5 h; in short: as §2
Kidney [19] = test: Biodistribution in ddY mouse kidney at 37 KBq/100 ul, iv after 2 mins by gamma counting; assay type: ADME, organism-based; settings: in vivo; in short: as §2
Blood [20] = test: Biodistribution in ddY mouse blood at 37 KBq/100 ul, iv after 60 mins by gamma counting; assay type: ADME, organism-based; settings: in vivo, 1 h; in short: as §2
Spleen [21] = test: Biodistribution in ddY mouse spleen at 37 KBq/100 ul, iv after 30 mins by gamma counting; assay type: ADME, organism-based; settings: in vivo, 0.5 h; in short: as §2
Intestine [22] = test: Biodistribution in ddY mouse intestine at 37 KBq/100 ul, iv after 120 mins by gamma counting; assay type: ADME, organism-based; settings: in vivo, 2 h; in short: as §2
Lung [23] = test: Biodistribution in ddY mouse lung at 37 KBq/100 ul, iv after 60 mins by gamma counting; assay type: ADME, organism-based; settings: in vivo, 1 h; in short: as §2
Brain [24] = test: Biodistribution in ddY mouse brain at 37 KBq/100 ul, iv after 120 mins by gamma counting; assay type: ADME, organism-based; settings: in vivo, 2 h; in short: as §2
Intestine [25] = test: Biodistribution in ddY mouse intestine at 37 KBq/100 ul, iv after 30 mins by gamma counting; assay type: ADME, organism-based; settings: in vivo, 0.5 h; in short: as §2
Kidney [26] = test: Biodistribution in ddY mouse kidney at 37 KBq/100 ul, iv after 120 mins by gamma counting; assay type: ADME, organism-based; settings: in vivo, 2 h; in short: as §2
Spleen [27] = test: Biodistribution in ddY mouse spleen at 37 KBq/100 ul, iv after 120 mins by gamma counting; assay type: ADME, organism-based; settings: in vivo, 2 h; in short: as §2
Liver [28] = test: Biodistribution in ddY mouse liver at 37 KBq/100 ul, iv after 120 mins by gamma counting; assay type: ADME, organism-based; settings: in vivo, 2 h; in short: as §2
Kidney [29] = test: Biodistribution in ddY mouse kidney at 37 KBq/100 ul, iv after 60 mins by gamma counting; assay type: ADME, organism-based; settings: in vivo, 1 h; in short: as §2
Kidney [30] = test: Biodistribution in ddY mouse kidney at 37 KBq/100 ul, iv after 30 mins by gamma counting; assay type: ADME, organism-based; settings: in vivo, 0.5 h; in short: as §2
Heart [31] = test: Biodistribution in ddY mouse heart at 37 KBq/100 ul, iv after 60 mins by gamma counting; assay type: ADME, organism-based; settings: in vivo, 1 h; in short: as §2
[32] = Lipophilicity, log D of the compound; assay type: physicochemical; settings: octanol/water
Liver [33] = test: Biodistribution in ddY mouse liver at 37 KBq/100 ul, iv after 30 mins by gamma counting; assay type: ADME, organism-based; settings: in vivo, 0.5 h; in short: as §2
Spleen [34] = test: Biodistribution in ddY mouse spleen at 37 KBq/100 ul, iv after 2 mins by gamma counting; assay type: ADME, organism-based; settings: in vivo; in short: as §2
Brain [35] = test: Biodistribution in ddY mouse brain at 37 KBq/100 ul, iv after 60 mins by gamma counting; assay type: ADME, organism-based; settings: in vivo, 1 h; in short: as §2
Intestine [36] = test: Biodistribution in ddY mouse intestine at 37 KBq/100 ul, iv after 60 mins by gamma counting; assay type: ADME, organism-based; settings: in vivo, 1 h; in short: as §2
Brain [37] = test: Ratio of drug uptake after 2 mins to drug uptake in 120 mins in ddY mouse brain at 37 KBq/100 ul, iv; assay type: ADME, organism-based; settings: in vivo
In short: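 Brain uptake (% injected dose per gram) in normal ddY mice after iv injection of the 125I-labelled ligand. The value is the brain 2 min / brain 120 min ratio, from five mice per time point.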

Stomach [38] = test: Biodistribution in ddY mouse stomach assessed per organ at 37 KBq/100 ul, iv after 60 mins by gamma counting; assay type: ADME, organism-based; settings: in vivo, 1 h; in short: as §2
Blood [39] = test: Biodistribution in ddY mouse blood at 37 KBq/100 ul, iv after 2 mins by gamma counting; assay type: ADME, organism-based; settings: in vivo; in short: as §2
[40] = Binding affinity to amyloid beta (1-42) after 2 hrs by gamma counting; in short: as §1
[41] = target: Amyloid-beta precursor protein (Homo sapiens) (UniProt P05067); test: Binding affinity to amyloid beta (1-42) plaque in brain of patient with Alzheimer's disease at 185 KBq/100ul after 1 hr by immunofluorescence staining method; assay type: tissue-based; settings: tested as the 125I-labelled form
Amyloid-beta precursor protein (Homo sapiens), sequence (P05067 whole entry): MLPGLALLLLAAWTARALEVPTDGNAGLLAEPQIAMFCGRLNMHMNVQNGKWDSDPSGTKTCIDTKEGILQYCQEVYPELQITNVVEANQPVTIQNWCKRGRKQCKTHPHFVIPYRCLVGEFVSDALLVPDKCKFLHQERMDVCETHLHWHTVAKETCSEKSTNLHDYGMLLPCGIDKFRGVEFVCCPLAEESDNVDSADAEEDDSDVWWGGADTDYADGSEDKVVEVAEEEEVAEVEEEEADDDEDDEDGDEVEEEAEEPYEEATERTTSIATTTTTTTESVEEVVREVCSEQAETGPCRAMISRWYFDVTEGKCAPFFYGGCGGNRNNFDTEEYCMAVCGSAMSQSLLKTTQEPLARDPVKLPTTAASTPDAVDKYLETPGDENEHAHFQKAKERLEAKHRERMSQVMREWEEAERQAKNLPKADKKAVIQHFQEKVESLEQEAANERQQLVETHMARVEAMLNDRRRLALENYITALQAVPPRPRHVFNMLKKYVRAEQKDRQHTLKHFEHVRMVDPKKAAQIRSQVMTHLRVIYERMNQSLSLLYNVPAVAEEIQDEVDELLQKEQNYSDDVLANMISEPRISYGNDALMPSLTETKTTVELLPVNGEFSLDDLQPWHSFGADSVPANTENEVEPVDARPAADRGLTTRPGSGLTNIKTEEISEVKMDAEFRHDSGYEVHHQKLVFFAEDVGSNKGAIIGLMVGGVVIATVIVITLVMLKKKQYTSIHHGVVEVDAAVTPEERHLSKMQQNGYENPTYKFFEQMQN
In short: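 In vitro autoradiography with the 125I-labelled ligand on brain sections from an Alzheimer's disease patient. Plaque presence and distribution were confirmed by immunohistochemical staining with a monoclonal Aβ antibody.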

Mus musculus = species on record: Mus musculus; test: Binding affinity to amyloid beta plaque in APP/PS1 transgenic C57BL/6 mouse brain cortex at 185 KBq/100 ul after 1 hr by thioflavin S-fluorescence staining method; assay type: tissue-based; settings: C57BL6, tested as the 125I-labelled form

Compound: CN(C)c1ccc(-c2cn3cc([123I])ccc3n2)cc1
Kd [40]: 0.43 nM

Compound: CNc1ccc(-c2ccc3cc(OCCOCCOCCF)ccc3c2)cc1
Ki [1]: 3 nM

Compound: CNc1ccc2cc(-c3ccc(OCCOCCOCCF)cc3)ccc2c1
Ki [1]: 1.6 nM

Second part, the molecule after the results:

Ki [1]: 7.7 nM
Compound: CNc1ccc(-c2cnc3cc(I)ccc3n2)cc1

Drug uptake (Brain [2]): 5.21 % ID/g
Drug uptake (Heart [3]): 14.91 % ID/g
Drug uptake (Lung [4]): 1.95 % ID/g
Drug uptake (Stomach [5]): 2.06 %ID
Drug uptake (Liver [6]): 12.5 % ID/g
Drug uptake (Liver [7]): 30.49 % ID/g
Drug uptake (Stomach [8]): 8.62 %ID
Drug uptake (Blood [9]): 1.88 % ID/g
Drug uptake (Heart [10]): 2.53 % ID/g
Drug uptake (Brain [11]): 6.03 % ID/g
Drug uptake (Intestine [12]): 3.43 % ID/g
Drug uptake (Blood [13]): 2.88 % ID/g
Drug uptake (Stomach [14]): 3.28 %ID
Drug uptake (Heart [15]): 1.22 % ID/g
Drug uptake (Lung [16]): 14.53 % ID/g
Drug uptake (Spleen [17]): 2.22 % ID/g
Drug uptake (Lung [18]): 3.99 % ID/g
Drug uptake (Kidney [19]): 19.67 % ID/g
Drug uptake (Blood [20]): 2.98 % ID/g
Drug uptake (Spleen [21]): 2.82 % ID/g
Drug uptake (Intestine [22]): 16.93 % ID/g
Drug uptake (Lung [23]): 3.53 % ID/g
Drug uptake (Brain [24]): 1.12 % ID/g
Drug uptake (Intestine [25]): 18.62 % ID/g
Drug uptake (Kidney [26]): 3.96 % ID/g
Drug uptake (Spleen [27]): 1.17 % ID/g
Drug uptake (Liver [28]): 7.53 % ID/g
Drug uptake (Kidney [29]): 6.68 % ID/g
Drug uptake (Kidney [30]): 8.76 % ID/g
Drug uptake (Heart [31]): 2.17 % ID/g
logD [32]: 4.02
Drug uptake (Liver [33]): 15.73 % ID/g
Drug uptake (Spleen [34]): 5.69 % ID/g
Drug uptake (Brain [35]): 2.91 % ID/g
Drug uptake (Intestine [36]): 22.5 % ID/g
Ratio (Brain [37]): 5.38
Drug uptake (Stomach [38]): 5.39 %ID
Drug uptake (Blood [39]): 4.71 % ID/g
Compound: CN(C)c1ccc(-c2cnc3cc([125I])ccc3n2)cc1

Ki [1]: 4.1 nM
Activity [41]: Active
Activity (Mus musculus): Active
Compound: CN(C)c1ccc(-c2cnc3cc(I)ccc3n2)cc1

Ki [1]: 10.7 nM
Compound: Nc1ccc(-c2cnc3cc(I)ccc3n2)cc1

Ki [1]: 2.6 nM
Compound: CN(C)c1ccc(-c2cnc3cc(Br)ccc3n2)cc1
